One data set deals with PC-3. As to the kind of experiment: Cytotoxicity against human PC3 cells at 2 to 10 uM by MTT assay. In kind it is functional, cell-based.
Settings: not given
In a few lines:
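PC-3 cells (ATCC, tumorigenic metastatic prostate cancer) grown in RPMI 1640 with Glutamax, 10% FBS and 1% penicillin–streptomycin. Seeded at 5·10³ cells/well in complete medium and incubated overnight at 37 °C, 5% CO₂ before compound addition. MTT formazan absorbance read at 570 nm. Percentage viable cells relative to untreated controls used to derive IC50.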
For orientation: Tetrazolium assays rely on reduction of a dye to a coloured formazan, in cell work by metabolically active cells.
As for `C[Se]/C(=N\C(=O)c1ccccc1)NC(=O)c1ccccc1`, the IC50 (commonly the concentration that gives 50% inhibition) was 2.5 µM. For the molecule `C[Se]/C(=N\C(=O)c1ccc(Cl)cc1)NC(=O)c1ccc(Cl)cc1`, 7.6 µM corresponded to half-maximal inhibition (IC50).

With `C[Se]/C(=N\C(=O)c1ccc(C(C)(C)C)cc1)NC(=O)c1ccc(C(C)(C)C)cc1`, the IC50 was > 10 µM.

The molecule `C[Se](=O)O` [METHYLSELENINIC ACID] had an IC50 of 8.38 µM. For the molecule `C[Se]/C(=N\C(=O)c1ccc(C#N)cc1)NC(=O)c1ccc(C#N)cc1`, the IC50 is > 10 µM.

In the case of `C[Se]/C(=N\C(=O)c1ccc(C)cc1)NC(=O)c1ccc(C)cc1`, the half-inhibitory concentration (IC50) is 1.85 µM. The same measure, in the same setting: as for `CC[Se]/C(=N\C(=O)c1ccccc1)NC(=O)c1ccccc1`, the figure is > 10 µM; as for `CS/C(=N\C(=O)c1cccnc1Cl)NC(=O)c1cccnc1Cl`, > 10 µM; as for `CC(C)[Se]/C(=N\C(=O)c1ccccc1)NC(=O)c1ccccc1`, > 10 µM. Same read-out and setting: the value for `CS/C(=N\C(=O)c1ccc(Cl)cc1)NC(=O)c1ccc(Cl)cc1` was > 10 µM; that for `CS/C(=N\C(=O)c1ccccc1)NC(=O)c1ccccc1` was > 10 µM; that for `COc1cc(OC)cc(C(=O)/N=C(/NC(=O)c2cc(OC)cc(OC)c2)[Se]C)c1` was 6.5 µM.

As for `CC(C)[Se]/C(=N\C(=O)c1ccc(Cl)cc1)NC(=O)c1ccc(Cl)cc1`, the IC50 was > 10 µM. Same read-out and setting: as for `C[Se]/C(=N\C(=O)c1ccc(Cl)nc1)NC(=O)c1ccc(Cl)nc1`, the figure is 9.14 µM; as for `C[Se]/C(=N\C(=O)c1ccc(C(F)(F)F)cc1)NC(=O)c1ccc(C(F)(F)F)cc1`, > 10 µM; as for `COc1cc(OC)cc(C(=O)/N=C(/NC(=O)c2cc(OC)cc(OC)c2)[Se]C(C)C)c1`, > 10 µM. On the same count and under the same terms, as for `CS/C(=N\C(=O)c1ccc(C)cc1)NC(=O)c1ccc(C)cc1`, the figure is > 10 µM; as for `C[Se]/C(=N\C(=O)c1ccc([N+](=O)[O-])cc1)NC(=O)c1ccc([N+](=O)[O-])cc1`, > 10 µM.

System in the next data set: not listed separately
As to the kind of experiment: Toxicity against human RWPE1 cells at 2 to 10 uM by MTT assay. It counts as cell-based, RWPE-1. To be noted: read-out: LD50 (the source's name). An outline of the steps: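 Non-tumorigenic human prostate RWPE-1 cells (ATCC) kept in keratinocyte-SFM supplemented with 1% FBS and 1% penicillin–streptomycin. MTT read-out as formazan absorbance at 570 nm. Viability expressed as percentage of untreated control cells and used to derive IC50.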
For `C[Se]/C(=N\C(=O)c1ccccc1)NC(=O)c1ccccc1`, the CC50 amounted to 4.1 µM.

As to `C[Se]/C(=N\C(=O)c1ccc(C)cc1)NC(=O)c1ccc(C)cc1`, the CC50 is > 10 µM. Still for that read-out and setting: as for `C[Se]/C(=N\C(=O)c1ccc(Cl)nc1)NC(=O)c1ccc(Cl)nc1`, the figure is > 10 µM.

The record behind these values is ChEMBL document CHEMBL1140584, “Novel potent organoselenium compounds as cytotoxic agents in prostate cancer cells” (Bioorg Med Chem Lett, 2007).
